Cytotoxicity data for 96 molecules are collected here from ChEMBL document CHEMBL4513216, “Probing the Open Global Health Chemical Diversity Library for Multistage-Active Starting Points for Next-Generation Antimalarials” (ACS Infect Dis, 2020).

The nature of this data set: Toxicity liver stage against HepG2, at 10uM. Particulars: human, HepG2-A16-CD81EGFP cells; read-out: INHIBITION
Format: cell-based. Also on record: test concentration 10 uM, cell line HepG2-A16-CD81EGFP. The gist of the method: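 Uninfected HepG2-A16-CD81EGFP cells, 3 × 10^3 per well, 1536-well, plated on prespotted compound at 10 μM final, parasite-free screening media added to match infected plates; puromycin 10 μM positive, DMSO 0.5% negative; run in parallel with 48 h PbLuc assay at 37 °C, 5% CO2; viability by CellTiter-Glo luminescence, normalized to controls.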
On to `COc1ccc(CC(C)Nc2cccc(F)c2)cc1` (stereo unspecified), for which the cytotoxicity at 10 µM came out at 5.82%.
With `CN1CC[C@H](c2nnc(Cc3c[nH]c4ccccc34)o2)C1`, the cytotoxicity at 10 µM turned out to be 4.84%.
For `O=C1CC(c2ccc(O)cc2)c2c(c(C(=O)O)cn2-c2ccccc2)N1` (stereo unspecified) the value was -4.99%; for `O=C(Cc1noc(C(=O)NCCO)n1)Nc1cccc(C(F)(F)F)c1`, 8.9%; for `Cn1ccc2ccc(C(=O)N3CCN(C(=O)OC(C)(C)C)CC3)cc21`, 18.1%.
For `CS(=O)(=O)N1C[C@@H]2CCN(C(=O)c3ccco3)[C@@H]2C1` the value was 10%.
In the case of `c1cc(C[C@H]2[C@H](N3CCOCC3)CCN2Cc2ccoc2)ccn1`, the cytotoxicity at 10 µM is 10.2%.
Regarding `CC(=O)N1CCOC2(CCCN(Cc3ccc(N(C)C)cc3)C2)C1` (stereo unspecified), the cytotoxicity at 10 µM is 0.603%.
For `O=C(c1ccoc1)N1CCc2c(COCc3ccncc3)cncc2C1` the value was 8.1%; for `COCCn1c2c(ccc1=O)CCN(Cc1ccoc1)CC2`, -134%; for `Cc1ccc(N2CC3(CCN(C(=O)c4ccoc4)C3)C2)nn1`, -11.6%.
For `Cc1cnc(C(=O)N2CCc3ncnc(C)c3CC2)cn1` the value was -6.51%.
Regarding `Cc1nc(N2CCN(c3ccccc3)CC2)c2c(n1)c(C)nn2C`, the cytotoxicity at 10 µM amounted to 7.8%.
On to `Cc1nc(N2CCCCC2)ncc1-c1cc(O)nc(N2CCCCC2)n1`, for which the cytotoxicity at 10 µM stood at 11.8%.
For `Cc1nc(NC2CCN(S(=O)(=O)c3ccccc3)CC2)[nH]c(=O)c1C` the value was -3.45%.
For `CCOc1cc([C@@H]2N[C@H](c3nccs3)Cc3ccsc32)ccc1OC` the value was 7.94%; for `COC(=O)c1cccc(C2CNCCN2C(C)=O)c1` (stereo unspecified), 3.31%; for `O=C(C1CCCCC1)N1CCCC([C@@H]2C[C@H](C(F)F)n3ncnc3N2)C1` (stereo partly specified), 1.4%.
For `Cc1ccnc(C2CN(c3ncccn3)C2)n1` the value was 2.55%.
On to `CC1CCCN(CC(=O)N2CCC(c3ncc4c(n3)CCNC4)CC2)C1` (stereo unspecified), for which the cytotoxicity at 10 µM came to 7.62%.
As to `O=S(=O)(CCO)CCc1ccccc1Cl`, the cytotoxicity at 10 µM is 7.21%.
Next, `CC(C)CC(NC(=O)CN(C)c1cnccn1)c1cccs1` (stereo unspecified): 2.84%; `Cc1occc1CNc1ncccc1S(N)(=O)=O`: -149%; `CCc1cnccc1C(=O)Nc1ccc(C(N)=O)nc1`: 5.44%.
Next, `COc1ccc(C)nc1NC(=O)CCc1c(C)nn(C)c1C`: 0.918%; `Cc1cc(N2CCCCC2)c(C#N)c(C)n1`: -6.16%; `Cc1csc(-c2cccc(NC(=O)NCC(C)(C)C(N)=O)c2)n1`: -4.25%.
For `COC(=O)C1CN(Cc2nc(-c3ccccc3)cs2)C[C@@H](C)O1` (stereo partly specified) the value was -0.227%; for `CCN1CCCC1CNC(=O)CCc1cccs1` (stereo unspecified), -9.09%.
Regarding `CNC(=O)C(NC(=O)c1c(C)noc1C)c1ccc(F)c(F)c1` (stereo unspecified), the cytotoxicity at 10 µM is -18.3%.
Next, `O=C(NCCCn1cccn1)N1CCCC1c1cccs1` (stereo unspecified): -2.39%; `Cc1cc(C)cc(CNCCS(=O)(=O)N2CCOCC2)c1`: 1.05%.
Next, `CC(CNC(=O)c1ccc(Cl)cc1F)N1CCN(C)CC1` (stereo unspecified): -8.56%.
For `CCc1ncc2c(n1)CN(Cc1cnc(C)cn1)CC2` the value was -7.51%.
Regarding `CCCN1CCCN(c2ncccc2C(=O)N2CCCCC2)CC1`, the cytotoxicity at 10 µM came to 0.503%.
For `CC(C)c1nc(CNC2CCN(S(C)(=O)=O)CC2)cs1` the value was -1.53%.
Next, `CNC(=O)C(NC(=O)c1nccn2ccnc12)c1ccc(F)c(F)c1` (stereo unspecified): -12.6%; `Cc1nc(COC[C@@H]2CC[C@H]3[C@H](CCN3S(C)(=O)=O)O2)cs1`: 5.22%; `Cc1cc(CN2CC[C@H]3C[C@H](c4nccs4)O[C@@H]3C2)no1`: 3.22%.
For `CCC1=N[C@@]2(CC[C@@H]3CN(C(=O)NCc4ccccc4)C[C@@H]32)C(=O)N1C` the value was 1.05%.
Take `COCc1nc(CNC2CCCC(C)(C)C2)no1` (stereo unspecified): the cytotoxicity at 10 µM came to 2.55%.
Next, `C[C@@H]1CN(c2ccc(Cl)cn2)C[C@@]1(O)C1CC1`: -2.81%.
Take `COc1ccccc1-c1ncc(CN2CCC3(CCNCC3)CC2)cn1`: the cytotoxicity at 10 µM was -1.49%.
As for `Cn1c(Cn2ccnc2)nnc1C1CCCN(c2ncccn2)C1` (stereo unspecified), the cytotoxicity at 10 µM is -6.33%.
For `Cn1c(CCNC(=O)C2CCCN(C3CCOCC3)C2)n[nH]c1=O` (stereo unspecified), the cytotoxicity at 10 µM stood at 2.12%.
For `COCCC1CN(c2nc(-c3ccccc3)nc3c2CCNC3)CCO1` (stereo unspecified) the value was -2.98%.
As for `Cc1ncsc1CCN(C)C(=O)c1c(O)cccc1O`, the cytotoxicity at 10 µM amounted to 0.417%.
For `CN(CCNC(=O)c1cnc(-c2ccncc2)nc1)S(C)(=O)=O` the value was 5.23%.
Turning to `CSc1cccc(CN(C)C(=O)Cn2ncc(N3CCCC3)cc2=O)c1`, the cytotoxicity at 10 µM is -2.01%.
In the case of `O=C(N1CCC(OCc2ccccn2)CC1)C1(c2ccc(F)cc2)CC1`, the cytotoxicity at 10 µM amounted to 0.178%.
For `C[C@@H]1CN(c2cccnn2)CC[C@@]1(O)C1CCOCC1` the value was 2.72%; for `O=C(O)[C@@H]1CN(C2CCOCC2)C[C@H]1C1CC1`, -160%.
For `COCC1CCN(S(=O)(=O)N2C[C@@H](C)[C@@](C)(O)C2)CC1` the value was 3.45%; for `CCCN(Cc1cccc(OCCO)c1)Cc1ccccc1OC`, 5.15%.
For `Cc1cccc(C(=O)N2CCCCC2c2ccc(CN(C)C)cc2)n1` (stereo unspecified) the value was -19.5%; for `COc1cc(CNC(C)Cn2cccn2)cc(OC)c1` (stereo unspecified), 0.681%; for `COc1ccc(CNCC2CNc3ccnn3C2)cn1` (stereo unspecified), -3.84%.
In the case of `CCn1cnnc1C1CCN(C(=O)c2ccc(Cl)cc2OC)CC1`, the cytotoxicity at 10 µM is -1.94%.
With `CCC(O)CN1CCN(C(=O)CCc2c(C)noc2Cl)CC1` (stereo unspecified), the cytotoxicity at 10 µM was -8.89%.
For `Cc1noc(NC(=O)c2ccc(F)cc2)n1` the value was -0.481%; for `Cc1noc(C)c1CN(C)C(=O)c1ccc(O)nc1`, -9.71%.
Regarding `CC(NC(=O)NCc1ccccc1F)(C(=O)O)c1ccco1` (stereo unspecified), the cytotoxicity at 10 µM was -5.64%.
Turning to `Cc1cccc(OCCN2CCC(c3ccnn3CCO)CC2)c1`, the cytotoxicity at 10 µM was -4.87%.
Next, `O=C(c1cc[nH]n1)N1CCCC(c2cc(C(F)(F)F)[nH]n2)C1` (stereo unspecified): -6.97%; `Cc1cc(F)ccc1NS(=O)(=O)c1cc2c(c(C(=O)O)c1)OCCO2`: -6.56%.
Next, `Cn1ccnc1CN1CCCN(C(=O)c2ccc3[nH]nnc3c2)CC1`: -8.53%; `CCCN1CCC(CNC(=O)C2(c3cc(C)cc(C)c3)CCC2)C1` (stereo unspecified): -0.185%.
On to `O=C(C1CCN(Cc2nc(-c3ccco3)no2)CC1)N1CCCC1`, for which the cytotoxicity at 10 µM is -3.4%.
Next, `O=C(c1sccc1Br)N(Cc1cccnc1)C1CC1`: -4.07%; `Cc1noc(C2CCN(C(=O)Nc3ccc(N(C)C)nc3)CC2)n1`: -3.45%; `CCn1c(CN2CCN(CCO)CC2)nc2c(F)cccc21`: -8.83%.
For `O=C(c1ccnc(-n2ccnc2)c1)N1CCCC(n2ccnc2)C1` (stereo unspecified) the value was 0.956%; for `COCCCN(CCOC)Cc1nc2c(cnn2C)c(=O)[nH]1`, -5.72%.
Next, `Cc1nn(C)c(Cl)c1C1CCCN1C(=O)c1ccc[nH]1` (stereo unspecified): -8.57%; `Cc1nccn1C1CCCN(C(=O)c2ccc(N3CCCC3)nn2)C1` (stereo unspecified): -11.2%.
Regarding `Cc1ncc2c(n1)CN(CC(=O)Nc1ccncc1)CC2`, the cytotoxicity at 10 µM is -8.7%.
Next, `Cn1ncc2c(=O)[nH]c(CN3CCCC3CC3CCCCC3)nc21` (stereo unspecified): -2.41%; `CSc1ccsc1C(=O)N1CCN(CC(C)(C)O)CC1`: -3.22%.
On to `CCOCC(O)CN1CCN(C(=O)CC(C)C)CC1` (stereo unspecified), for which the cytotoxicity at 10 µM was -6.98%.
Next, `Cc1cnn(CCC(=O)N2CCCC(c3cc(C(N)=O)[nH]n3)C2)c1` (stereo unspecified): -7.32%; `Cc1cnn(CC2CCCCN2C(=O)c2ccnc(N(C)C)c2)c1` (stereo unspecified): 3.3%.
Next, `CCCNCc1ccc(OCc2ccc3c(c2)OCCO3)cc1`: 3.49%; `O=C(NCc1ccco1)[C@H]1COC[C@H]2CN(Cc3ccoc3)C[C@H]21`: -70.4%; `Cc1ncsc1CN1C[C@H](C(=O)NCC2CC2)[C@@H]2CCO[C@@H]2C1`: -3.17%.
As to `CN1CCN([C@@H]2CCN(C3CCOC3)[C@H]2Cc2cnn(C)c2)CC1` (stereo partly specified), the cytotoxicity at 10 µM worked out at 6.28%.
For `Cc1nc(C)n(CC2CN(Cc3cccnc3)Cc3nccn3C2)n1` (stereo unspecified) the value was -141%; for `O=S(=O)(NC[C@]12COC[C@H]1CN(CCc1ccccc1)C2)C1CC1`, 12.7%.
For `CO[C@H]1CCN(c2nnc(C)s2)C[C@@H]1Cc1cccc(C)c1` the value was 16.6%; for `O=C(C1CCOC1)N1CCC2(CC1)CN(c1ncccn1)CCO2` (stereo unspecified), -73.2%; for `CN(C)C[C@H]1OC[C@@H]2CN(C(=O)NCc3cccc(F)c3)CC[C@@H]21`, -2.12%.
For `Cc1ccccc1N1CC2(CCN(Cc3nccn3C)C2)CC1=O` (stereo unspecified) the value was -81.3%; for `CN1CCN(c2ncnc3c2CCN(c2ncc(F)cn2)CC3)CC1`, 7.61%; for `CN(C)C(=O)CN1C[C@H]2CC[C@@H](C1)N(C(=O)Cc1ccccc1Cl)C2`, -11.2%.
Consider `CNc1nc2cn(C3CC(C)(C)NC(C)(C)C3)c(=O)c-2c[nH]1`, for which the cytotoxicity at 10 µM is 12%.
For `Cc1cccc(-n2cc3[nH]c(=O)n(Cc4cccc(F)c4)n3c2=O)c1` the value was 1.79%; for `N#Cc1ccccc1CN1C[C@H]2CC[C@@H](C1)N(CC1CC1)C2=O`, -11.4%.
